Measurements published in ChEMBL document CHEMBL3098122, “Synthesis, biological activity and structure-activity relationships of new benzoic acid-based protein tyrosine phosphatase inhibitors endowed with insulinomimetic effects in mouse C2C12 skeletal muscle cells” (Eur J Med Chem, 2014).
Activity calls are given as the source filed them. The rule behind the calls is not given here.

Legend:
[1] = Cytotoxicity against mouse C2C12 cells expressing PTP1B, TC-PTP, LMW-PTP and insulin receptor assessed as cell viability after 2 hrs by MTT assay; type: cell-based; set-up: concentration or dose not given beside the values; settings: read-out: Activity
Method in brief: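 C2C12 myoblasts differentiated 4 days in DMEM with 2% horse serum, serum-starved 20 h; myotubes then given MTT (0.5 mg/ml final) for 2 h at 37 °C, lysed in DMSO, formazan read at 570 nm; three replicates relative to control.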

[2] = molecular target: T1, Low molecular weight phosphotyrosine protein phosphatase (Homo sapiens, UniProt P24666); test: Inhibition of human recombinant LMW-PTP IF1 expressed in Escherichia coli TB1 using p-nitrophenylphosphate as substrate
T1 sequence (P24666 whole entry): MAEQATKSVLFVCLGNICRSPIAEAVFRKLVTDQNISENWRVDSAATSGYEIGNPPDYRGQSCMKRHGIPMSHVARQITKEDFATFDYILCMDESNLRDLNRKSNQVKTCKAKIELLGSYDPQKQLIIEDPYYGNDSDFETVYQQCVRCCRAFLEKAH

[3] = molecular target: T2, Tyrosine-protein phosphatase non-receptor type 2 (Homo sapiens, UniProt P17706); test: Inhibition of TC-PTP (unknown origin) purchased from New England Biolabs using p-nitrophenylphosphate as substrate
T2 sequence (P17706 whole entry): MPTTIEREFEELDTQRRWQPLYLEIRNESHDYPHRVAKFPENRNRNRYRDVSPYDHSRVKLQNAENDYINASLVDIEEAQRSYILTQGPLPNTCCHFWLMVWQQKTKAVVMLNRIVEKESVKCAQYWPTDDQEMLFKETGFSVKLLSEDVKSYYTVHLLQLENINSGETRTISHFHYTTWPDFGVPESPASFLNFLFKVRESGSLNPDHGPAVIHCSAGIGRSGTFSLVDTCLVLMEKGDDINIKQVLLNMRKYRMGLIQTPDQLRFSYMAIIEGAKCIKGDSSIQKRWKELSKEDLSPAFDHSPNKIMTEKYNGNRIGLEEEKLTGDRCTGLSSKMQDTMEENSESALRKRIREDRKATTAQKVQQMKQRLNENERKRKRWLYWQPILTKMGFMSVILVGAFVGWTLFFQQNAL

[4] = molecular target: T1, Low molecular weight phosphotyrosine protein phosphatase; test: Inhibition of human recombinant LMW-PTP IF2 expressed in Escherichia coli TB1 using p-nitrophenylphosphate as substrate
[5] = molecular target: T3, Tyrosine-protein phosphatase non-receptor type 1 (Mus musculus) (UniProt P35821); test: Inhibition of PTP1B in mouse C2C12 cells assessed as increase of 2-deoxy-D-1,2-[3H]-glucose at 25 uM after 90 mins by beta-scintillation counting; type: cell-based
T3 sequence (whole entry): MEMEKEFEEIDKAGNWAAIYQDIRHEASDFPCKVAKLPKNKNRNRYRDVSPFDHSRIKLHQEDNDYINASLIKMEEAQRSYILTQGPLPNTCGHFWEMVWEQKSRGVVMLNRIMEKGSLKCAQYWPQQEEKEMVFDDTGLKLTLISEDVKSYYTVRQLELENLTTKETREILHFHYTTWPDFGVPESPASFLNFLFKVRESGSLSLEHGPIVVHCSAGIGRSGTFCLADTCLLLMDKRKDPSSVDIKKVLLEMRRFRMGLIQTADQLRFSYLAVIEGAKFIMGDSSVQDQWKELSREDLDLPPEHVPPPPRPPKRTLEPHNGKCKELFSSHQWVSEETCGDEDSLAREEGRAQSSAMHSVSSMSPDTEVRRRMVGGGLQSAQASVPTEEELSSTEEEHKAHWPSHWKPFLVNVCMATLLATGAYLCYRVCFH
Method in brief: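 Serum-starved differentiated C2C12 myotubes treated 90 min with 25 µM compound (1.2% DMSO) or 30 min with 10 nM insulin, then 0.1 µCi 2-deoxy-D-[1,2-3H]glucose in Ringer-Hepes for 15 min at 37 °C; cold PBS wash, 0.2 M NaOH lysis, scintillation counting normalized to Bradford protein; three replicates.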

[6] = molecular target: T3, Tyrosine-protein phosphatase non-receptor type 1 (Mus musculus); test: Inhibition of PTP1B in mouse C2C12 cells assessed as increase of insulin receptor beta phosphorylation at 25 uM after 90 mins; type: cell-based
Method in brief: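 Differentiated, 20 h serum-starved C2C12 myotubes exposed to 25 µM compound (DMSO 1.2% final) for 90 min at 37 °C, insulin 10 nM 30 min as positive control; lysates run on SDS-PAGE, Western blot for phospho-insulin receptor β with actin loading control, densitometry; three replicates, p<0.05 versus control.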

Homo sapiens [7] = species: Homo sapiens; test: Selectivity ratio of IC50 for human recombinant LMW-PTP IF2 to IC50 for human recombinant PTP1B
[8] = molecular target: T4, Tyrosine-protein phosphatase non-receptor type 1 (Homo sapiens, UniProt P18031); test: Noncompetitive inhibition of human recombinant PTP1B expressed in Escherichia coli TB1 using p-nitrophenylphosphate as substrate by Double reciprocal plot analysis
T4 sequence (P18031 whole entry): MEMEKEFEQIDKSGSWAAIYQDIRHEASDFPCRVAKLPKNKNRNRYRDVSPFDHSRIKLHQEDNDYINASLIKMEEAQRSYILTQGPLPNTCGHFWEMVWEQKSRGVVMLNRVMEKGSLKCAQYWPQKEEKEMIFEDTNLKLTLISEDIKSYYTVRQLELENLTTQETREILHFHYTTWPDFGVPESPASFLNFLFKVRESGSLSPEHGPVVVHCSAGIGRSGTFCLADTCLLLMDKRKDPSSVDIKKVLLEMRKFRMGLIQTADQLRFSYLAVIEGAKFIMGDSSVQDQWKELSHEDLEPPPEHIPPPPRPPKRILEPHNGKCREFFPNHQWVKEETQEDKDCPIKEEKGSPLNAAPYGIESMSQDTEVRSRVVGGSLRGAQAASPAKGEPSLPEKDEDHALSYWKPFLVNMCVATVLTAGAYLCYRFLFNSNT
Method in brief: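 PTP1B (human, GST fusion from pGEX-2T in E. coli TB1, thrombin-cleaved, gel-filtered) assayed at 37 °C, pH 7.0 β,β-dimethylglutarate buffer with 1 mM EDTA and 5 mM DTT, p-nitrophenylphosphate at seven final concentrations (0.5–25 mM) with increasing inhibitor; KOH-stopped, A400. Inhibition type from double reciprocal plots; Ki from apparent Km vs inhibitor concentration; triplicate initial rates.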

[9] = molecular target: T4, Tyrosine-protein phosphatase non-receptor type 1; test: Inhibition of human recombinant PTP1B expressed in Escherichia coli TB1 using p-nitrophenylphosphate as substrate
Homo sapiens [10] = species: Homo sapiens; test: Selectivity ratio of IC50 for human recombinant LMW-PTP IF1 to IC50 for human recombinant PTP1B
[11] = molecular target: T5, Tyrosine-protein phosphatase non-receptor type 1 (Homo sapiens) (UniProt P18031); test: Reversible inhibition of human recombinant PTP1B expressed in Escherichia coli TB1 using p-nitrophenylphosphate as substrate assessed as residual activity at 25 times IC50 after 1 hr measured after 400 fold dilution
T5 sequence (whole entry): T4 sequence (P18031 whole entry)
Method in brief: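 Reversibility: PTP1B preincubated 1 h at 37 °C with at least 25-fold […], DMSO in controls; mixture then diluted 400-fold in assay buffer and residual activity measured on p-nitrophenylphosphate; three replicates, mean ± SE.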

Homo sapiens [12] = species: Homo sapiens; test: Selectivity ratio of IC50 for human recombinant LMW-PTP IF2 to IC50 for human recombinant LMW-PTP IF1
Homo sapiens [13] = species: Homo sapiens; test: Selectivity ratio of IC50 for TC-PTP (unknown origin) to IC50 for human recombinant PTP1B
Method in brief: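 Commercial T-cell PTP assayed on p-nitrophenylphosphate at 37 °C, pH 7.0 β,β-dimethylglutarate buffer with 1 mM EDTA and 5 mM DTT; stopped with 1 M KOH, absorbance at 400 nm; IC50 from ratio of activity with and without inhibitor versus inhibitor concentration. Ratio lines pair this with recombinant human PTP1B measured the same way.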

IC50 [2]: 10.8 µM | IC50 [3]: 3.5 µM | IC50 [4]: > 50 µM | inhibition [5]: Active | inhibition [6]: Active | Ratio IC50 (Homo sapiens [7]): > 2 | Ki [8]: 1.4 µM | IC50 [9]: 1.1 µM | Ratio IC50 (Homo sapiens [10]): > 2 | Activity [11]: 80% | Ratio IC50 (Homo sapiens [12]): > 2 | Ratio IC50 (Homo sapiens [13]): 2
Compound: COc1cc(/C=C2\SC(=O)N(Cc3ccc(C(=O)O)cc3)C2=O)ccc1OCCc1ccccc1
viability at 2 h [1]: ≥ 80%
